In ChEMBL document CHEMBL1821697, “Design and synthesis of brain penetrant selective JNK inhibitors with improved pharmacokinetic properties for the prevention of neurodegeneration” (Bioorg Med Chem Lett, 2011):

Columns and labels:
[1] = Solubility of the compound in Hank's buffered salt solution at 20 mM at pH 7.4 after 1 hr; format: physicochemical
[2] = Oxidative metabolic stability in rat liver microsomes assessed as compound remaining at 1 uM after 30 mins; format: ADME, Microsome; conditions: read-out: Stability
Outline: (§1)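 Test compound was incubated with mouse, rat or human liver microsomes for 30 min. The read-out is percent of parent compound remaining.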

[3] = Oxidative metabolic stability in human liver microsomes assessed as compound remaining at 1 uM after 30 mins; format: ADME, Microsome; conditions: read-out: Stability; outline: as §1
[4] = biological target: Mitogen-activated protein kinase 8 (Homo sapiens, UniProt P45983); assay: Inhibition of recombinant JNK1 using ser73 of c-jun as substrate preincubated for 15 mins measured after 60 mins by TR-FRET assay
Outline: (§2)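 Recombinant JNK enzyme assay run at 10 µM ATP. IC50 values are means of at least three experiments.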

[5] = biological target: Mitogen-activated protein kinase 10 (Homo sapiens, UniProt P53779); assay: Inhibition of recombinant JNK3 using ser73 of c-jun as substrate preincubated for 15 mins measured after 60 mins by TR-FRET assay; outline: as §2
[6] = biological target: Mitogen-activated protein kinase 9 (Homo sapiens, UniProt P45984); assay: Inhibition of recombinant JNK2 using ser73 of c-jun as substrate preincubated for 15 mins measured after 60 mins by TR-FRET assay; outline: as §2
[7] = Oxidative metabolic stability in mouse liver microsomes assessed as compound remaining at 1 uM after 30 mins; format: ADME, Microsome; conditions: read-out: Stability; outline: as §1
[8] = biological target: Mitogen-activated protein kinase 14 (Homo sapiens, UniProt Q16539); assay: Inhibition of recombinant p38alpha Thr69/71 of ATF-2 as substrate preincubated for 15 mins measured after 60 mins by TR-FRET assay
MDR1 = assay: Efflux ratio of permeability across MDCK2 expressing MDR1 at 5 uM after 120 mins by LC/MS/MS method; format: ADME, Canis lupus familiaris, MDCK-II; conditions: dog, MDCK-MDR1
[9] = Apparent permeability from apical to basolateral side of MDCK2 cells at 5 uM after 120 mins by LC/MS/MS method; format: ADME, cell-based, Canis lupus familiaris, MDCK-II; conditions: dog, MDCK
[10] = biological target: Mitogen-activated protein kinase 1 (Homo sapiens, UniProt P28482); assay: Inhibition of recombinant ERK2 using Ser383 of Elk-1 as substrate preincubated for 15 mins measured after 60 mins by TR-FRET assay
Rattus norvegicus [11] = assay: AUC in rat at 2 mg/kg, po; format: ADME, organism-based, Plasma; set-up: dose 2 mg/kg, route oral; conditions: in vivo
Outline: (§3)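 Rats received an oral dose of 2 mg/kg. Plasma AUC is reported in nmol h/mL. Oral bioavailability (F%) was calculated against a 1 mg/kg intravenous dose.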

[12] = Half life in rat at 1 mg/kg, iv; format: ADME, organism-based; set-up: dose 1 mg/kg, route intravenous; conditions: in vivo
Outline: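 Rats were given a single intravenous dose of 1 mg/kg. Half-life is reported in min, together with clearance (mL/h/kg).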

[13] = Ratio of drug level in brain to plasma in mouse at 1 mg/kg, iv; format: ADME, organism-based; set-up: dose 1 mg/kg, route intravenous; conditions: read-out: BPR
Outline: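 Single intravenous dose of 1 mg/kg in mice. Brain exposure was reported as brain AUC (ng h/mL), together with the brain-to-plasma ratio.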

[14] = AUC in mouse brain at 1 mg/kg, iv; format: ADME, organism-based; set-up: dose 1 mg/kg, route intravenous
Outline: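 Mice were dosed intravenously at 1 mg/kg. Brain exposure was expressed as AUC (ng h/mL) alongside the brain/plasma ratio.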

Rattus norvegicus [15] = assay: Oral bioavailability in rat at 2 mg/kg; format: ADME, organism-based; conditions: in vivo; outline: as §3

Chain of Mitogen-activated protein kinase 10 (P53779 whole entry): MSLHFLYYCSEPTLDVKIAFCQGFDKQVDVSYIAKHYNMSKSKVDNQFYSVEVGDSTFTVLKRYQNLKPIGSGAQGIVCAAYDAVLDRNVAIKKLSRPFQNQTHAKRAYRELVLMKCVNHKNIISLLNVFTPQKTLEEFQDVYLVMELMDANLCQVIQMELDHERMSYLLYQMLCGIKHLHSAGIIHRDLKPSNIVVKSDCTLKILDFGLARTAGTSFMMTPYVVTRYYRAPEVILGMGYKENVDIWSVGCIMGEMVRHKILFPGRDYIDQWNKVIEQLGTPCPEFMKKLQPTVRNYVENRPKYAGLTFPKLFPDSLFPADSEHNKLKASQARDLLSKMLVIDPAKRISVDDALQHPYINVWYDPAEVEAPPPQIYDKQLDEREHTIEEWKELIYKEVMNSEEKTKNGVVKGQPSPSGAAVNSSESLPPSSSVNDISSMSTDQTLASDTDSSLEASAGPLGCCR
Chain of Mitogen-activated protein kinase 8 (P45983 whole entry): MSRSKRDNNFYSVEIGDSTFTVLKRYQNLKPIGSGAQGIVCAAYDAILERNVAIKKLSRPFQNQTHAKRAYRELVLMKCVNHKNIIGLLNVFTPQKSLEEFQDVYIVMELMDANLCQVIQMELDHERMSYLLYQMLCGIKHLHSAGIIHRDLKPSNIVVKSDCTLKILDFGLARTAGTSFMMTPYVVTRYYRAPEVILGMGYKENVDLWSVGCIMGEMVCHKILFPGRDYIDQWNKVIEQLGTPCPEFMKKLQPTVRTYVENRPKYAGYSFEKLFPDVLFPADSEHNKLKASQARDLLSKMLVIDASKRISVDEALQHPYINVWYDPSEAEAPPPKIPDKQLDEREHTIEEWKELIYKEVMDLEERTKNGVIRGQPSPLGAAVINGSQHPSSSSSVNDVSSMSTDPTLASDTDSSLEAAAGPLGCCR
Chain of Mitogen-activated protein kinase 14 (Q16539 whole entry): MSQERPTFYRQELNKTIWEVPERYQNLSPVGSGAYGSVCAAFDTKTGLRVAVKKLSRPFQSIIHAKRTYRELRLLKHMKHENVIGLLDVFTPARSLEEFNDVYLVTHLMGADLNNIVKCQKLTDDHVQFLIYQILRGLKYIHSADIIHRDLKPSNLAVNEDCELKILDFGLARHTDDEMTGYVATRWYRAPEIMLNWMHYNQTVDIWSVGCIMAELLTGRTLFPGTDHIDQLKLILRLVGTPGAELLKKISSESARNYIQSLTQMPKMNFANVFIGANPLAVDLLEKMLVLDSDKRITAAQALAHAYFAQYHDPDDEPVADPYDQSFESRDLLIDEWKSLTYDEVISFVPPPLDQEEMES
Chain of Mitogen-activated protein kinase 1 (P28482 whole entry): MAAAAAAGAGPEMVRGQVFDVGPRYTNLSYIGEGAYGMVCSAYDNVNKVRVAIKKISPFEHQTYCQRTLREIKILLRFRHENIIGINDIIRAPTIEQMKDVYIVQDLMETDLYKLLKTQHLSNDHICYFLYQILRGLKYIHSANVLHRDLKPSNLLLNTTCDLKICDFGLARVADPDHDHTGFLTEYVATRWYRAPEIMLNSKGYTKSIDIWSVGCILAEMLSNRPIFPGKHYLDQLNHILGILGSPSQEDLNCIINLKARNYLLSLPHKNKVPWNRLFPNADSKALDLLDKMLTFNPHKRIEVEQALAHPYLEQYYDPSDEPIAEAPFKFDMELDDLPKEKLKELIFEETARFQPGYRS
Chain of Mitogen-activated protein kinase 9 (P45984 whole entry): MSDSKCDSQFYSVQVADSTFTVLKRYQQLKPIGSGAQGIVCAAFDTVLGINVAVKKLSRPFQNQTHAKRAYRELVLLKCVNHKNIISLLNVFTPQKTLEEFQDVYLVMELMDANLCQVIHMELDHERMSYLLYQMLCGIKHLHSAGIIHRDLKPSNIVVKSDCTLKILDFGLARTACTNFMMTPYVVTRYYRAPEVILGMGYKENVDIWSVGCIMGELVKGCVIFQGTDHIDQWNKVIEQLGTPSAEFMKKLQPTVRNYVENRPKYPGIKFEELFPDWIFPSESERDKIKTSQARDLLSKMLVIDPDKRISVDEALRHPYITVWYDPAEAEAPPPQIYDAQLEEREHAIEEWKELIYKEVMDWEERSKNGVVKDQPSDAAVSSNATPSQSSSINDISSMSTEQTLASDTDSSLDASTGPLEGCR

| solubility at 1 h, 20000 µM [1] | remaining at 0.5 h, 1 µM [2] | remaining at 0.5 h, 1 µM [3] | IC50 [4] | IC50 [5] | IC50 [6] | remaining at 0.5 h, 1 µM [7] | IC50 [8] | efflux ratio at 2 h, 5 µM (MDR1) | Papp A→B at 2 h, 5 µM [9] | IC50 [10] | AUC (Rattus norvegicus [11]) | half-life [12] | Kp [13] | AUC [14] | F (Rattus norvegicus [15]) | Structure (SMILES) |
| --- | --- | --- | --- | --- | --- | --- | --- | --- | --- | --- | --- | --- | --- | --- | --- | --- |
| 95 µM | 0% | – | – | – | – | – | – | – | – | – | – | – | – | – | – | N#Cc1csc(NC(=O)CN2C(=O)CCc3ccccc32)c1-c1ncn[nH]1 |
| – | 81% | 80% | 5 nM | 6 nM | 18 nM | 84% | – | – | – | – | – | – | – | – | – | N#Cc1csc(NC(=O)CN2C(=O)CCc3ncccc32)c1-c1nc[nH]n1 |
| – | 2% | 24% | 4 nM | 8 nM | 29 nM | 4% | – | – | – | – | – | – | – | – | – | N#Cc1csc(NC(=O)Cn2c(=O)ccc3cc(C(F)(F)F)ccc32)c1-c1ncco1 |
| – | 17% | 39% | 17 nM | 30 nM | 92 nM | 2% | – | – | – | – | – | – | – | – | – | O=C(Cc1cccc2ncc(F)cc12)Nc1scc(Br)c1-c1nc[nH]n1 |
| – | 0% | 11% | 7 nM | 6 nM | 66 nM | 0% | – | – | – | – | – | – | – | – | – | O=C(CN1C(=O)CCc2ncccc21)Nc1scc(Br)c1-c1ncco1 |
| – | 46% | 69% | 1 nM | 2 nM | 10 nM | 60% | > 50000 nM | 4.18 | 3.43 ×10⁻⁶ cm/s | > 50000 nM | – | – | – | – | – | N#Cc1ccc2c(ccc(=O)n2CC(=O)Nc2scc(Br)c2-c2ncn[nH]2)c1 |
| – | 9% | 38% | 3 nM | 5 nM | 15 nM | 14% | > 50000 nM | 0.68 | 8.31 ×10⁻⁶ cm/s | > 50000 nM | 571 ng·h/mL | 2.3 min | 1.4 | 160 ng·h/mL | 40% | O=C(Cn1c(=O)ccc2cc(F)c(F)cc21)Nc1scc(Br)c1-c1ncn[nH]1 |
| – | 0% | 3% | 13 nM | 15 nM | 145 nM | 0% | – | – | – | – | – | – | – | – | – | O=C(CN1C(=O)CCc2ncccc21)Nc1scc(Br)c1-c1nccs1 |
| 25 µM | 9% | – | – | – | – | – | – | – | – | – | – | – | 0.4 | 88 ng·h/mL | – | O=C(Cc1cccc2cnccc12)Nc1scc(Cl)c1-c1ncn[nH]1 |
| – | 1% | 49% | 31 nM | 71 nM | 193 nM | 27% | – | – | – | – | – | – | – | – | – | O=C(Cn1c(=O)ccc2c(C(F)(F)F)cccc21)Nc1scc(Br)c1-c1ncn[nH]1 |
| – | 50% | 83% | 9 nM | 14 nM | 32 nM | 55% | > 50000 nM | 1.8 | 36.8 ×10⁻⁶ cm/s | > 500 nM | 2720 ng·h/mL | 2.5 min | 0.24 | 35 ng·h/mL | 91% | O=C(CN1C(=O)CCc2ncccc21)Nc1scc(Br)c1-c1ncn[nH]1 |
| – | 18% | 42% | 14 nM | 41 nM | 140 nM | 5% | – | – | – | – | – | – | – | – | – | O=C(Cc1cc(F)cc2ncccc12)Nc1scc(Br)c1-c1ncn[nH]1 |
| – | 20% | 37% | 21 nM | 52 nM | 164 nM | 3% | – | – | – | – | – | – | – | – | – | O=C(Cc1cccc2ncc(C(F)(F)F)cc12)Nc1scc(Br)c1-c1nc[nH]n1 |
| – | 62% | 59% | 1 nM | 2 nM | 10 nM | 44% | – | – | – | – | – | – | – | – | – | N#Cc1ccc2ccc(=O)n(CC(=O)Nc3scc(Br)c3-c3ncn[nH]3)c2c1 |
